Laboratory results taken from ChEMBL document CHEMBL1799944, “New 2-heterocyclyl-imidazo[2,1-i]purin-5-one derivatives as potent and selective human A3 adenosine receptor antagonists” (J Med Chem, 2011).

Experiments:
[1] = target: T1, Adenosine receptor A1 (Homo sapiens, UniProt P30542); assay: Displacement of [3H]DPCPX from human adenosine A1 receptor expressed in CHO cells after 120 mins by scintillation spectrometry; type: cell-based
T1 sequence (P30542 whole entry): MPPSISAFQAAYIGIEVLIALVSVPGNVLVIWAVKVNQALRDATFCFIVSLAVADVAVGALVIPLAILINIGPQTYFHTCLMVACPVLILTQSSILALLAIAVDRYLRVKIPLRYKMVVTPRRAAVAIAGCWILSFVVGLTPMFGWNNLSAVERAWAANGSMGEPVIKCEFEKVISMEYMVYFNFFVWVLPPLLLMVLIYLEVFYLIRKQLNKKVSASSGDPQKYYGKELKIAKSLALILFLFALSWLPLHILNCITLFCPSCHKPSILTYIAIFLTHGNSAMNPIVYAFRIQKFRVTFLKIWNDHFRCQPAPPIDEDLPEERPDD
Procedure, shortened: (§1)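 hA1 CHO membranes (50 μg protein/assay) in 50 mM Tris HCl pH 7.4, pretreated with adenosine deaminase 2 UI/mL for 30 min at 37 °C. Incubated with 1 nM [3H]DPCPX plus 6-8 ligand concentrations for 120 min at 25 °C. Nonspecific binding defined with 1 μM DPCPX. Ki from IC50 by Cheng-Prusoff; geometric means with 95% confidence limits.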

[2] = target: T2, Adenosine receptor A3 (Homo sapiens, UniProt P0DMS8); assay: Antagonist activity human adenosine A3 receptor expressed in CHO cells assessed as blockade of Cl-IB-MECA-mediated inhibition of forskolin-stimulated [3H]cAMP accumulation after 150 mins by scintillation counter; type: functional, cell-based
T2 sequence (P0DMS8 whole entry): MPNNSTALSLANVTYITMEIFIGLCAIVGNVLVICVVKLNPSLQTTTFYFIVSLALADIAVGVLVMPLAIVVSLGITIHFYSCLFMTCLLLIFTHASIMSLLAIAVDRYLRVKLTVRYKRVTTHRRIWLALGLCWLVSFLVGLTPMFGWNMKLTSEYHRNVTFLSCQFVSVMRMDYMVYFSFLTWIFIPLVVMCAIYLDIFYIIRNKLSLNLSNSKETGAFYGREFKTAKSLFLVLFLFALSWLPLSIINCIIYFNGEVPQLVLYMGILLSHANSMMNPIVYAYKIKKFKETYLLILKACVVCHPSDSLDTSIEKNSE
Procedure, shortened: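 hA3-expressing CHO cells (1 x 10^6 cells/assay), preincubated 10 min at 37 °C in saline buffer pH 7.4 with adenosine deaminase 2 IU/mL and Ro 20-1724. Antagonism of 100 nM Cl-IB-MECA inhibition of cAMP in presence of 1 μM forskolin. Stopped with cold TCA. cAMP by [3H]cAMP competition protein binding (4 °C, 150 min), scintillation counting. IC50 from sigmoid nonlinear regression, mean ± SEM.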

[3] = target: T3, Adenosine receptor A2b (Homo sapiens) (UniProt P29275); assay: Antagonist activity human adenosine A2B receptor expressed in CHO cells assessed as inhibition of NECA-mediated [3H]cAMP accumulation at =<5000 nM after 150 mins by scintillation counter; type: functional, cell-based
T3 sequence (whole entry): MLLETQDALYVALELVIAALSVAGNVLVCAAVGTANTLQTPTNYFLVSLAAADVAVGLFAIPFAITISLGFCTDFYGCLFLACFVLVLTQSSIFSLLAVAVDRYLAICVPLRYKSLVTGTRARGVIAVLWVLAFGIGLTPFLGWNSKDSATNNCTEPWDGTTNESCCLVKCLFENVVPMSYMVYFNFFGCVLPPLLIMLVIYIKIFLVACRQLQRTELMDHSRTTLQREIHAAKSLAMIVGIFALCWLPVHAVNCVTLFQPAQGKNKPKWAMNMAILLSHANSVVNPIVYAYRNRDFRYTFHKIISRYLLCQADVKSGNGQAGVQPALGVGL
Procedure, shortened: (§2)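 Intact CHO cells expressing hA2B (1 x 10^6 cells/assay), preincubated 10 min at 37 °C in saline buffer pH 7.4 with 2 IU/mL adenosine deaminase and Ro 20-1724. Antagonism of 100 nM NECA-stimulated cAMP rise. Stopped with cold 6% TCA, ether-extracted. cAMP measured by competition binding with [3H]cAMP and beef adrenal binding protein (4 °C, 150 min), charcoal separation, scintillation counting. IC50 by sigmoid nonlinear regression, mean ± SEM.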

[4] = target: T4, Adenosine receptor A2b (Homo sapiens, UniProt P29275); assay: Antagonist activity human adenosine A2B receptor expressed in CHO cells assessed as inhibition of NECA-mediated [3H]cAMP accumulation after 150 mins by scintillation counter; type: functional, cell-based; procedure, shortened: as §2
T4 sequence (P29275 whole entry): T3 sequence (whole entry)

[5] = target: T5, Adenosine receptor A2a (Homo sapiens, UniProt P29274); assay: Displacement of [3H]ZM 241385 from human adenosine A2A receptor expressed in CHO cells after 60 mins by scintillation spectrometry; type: cell-based
[6] = target: T2, Adenosine receptor A3; assay: Displacement of [3H]MRE 3008F20 from human adenosine A3 receptor expressed in CHO cells after 120 mins by scintillation spectrometry; type: cell-based
Procedure, shortened: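 Membranes from hA3 CHO cells (50 μg protein/assay) in 50 mM Tris HCl, 10 mM MgCl2, 1 mM EDTA pH 7.4, adenosine deaminase-treated. Incubated with 1 nM [3H]MRE 3008F20 and 6-8 ligand concentrations, 120 min at 4 °C. Nonspecific defined with 1 μM MRE 3008F20 (~25% of total). GF/B filtration, three ice-cold washes, scintillation counting. Ki via Cheng-Prusoff; geometric mean, 95% confidence limits, n = 3-6.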

[7] = target: T5, Adenosine receptor A2a; assay: Displacement of [3H]ZM 241385 from human adenosine A2A receptor expressed in CHO cells at <=5000 nM after 60 mins by scintillation spectrometry; type: cell-based
[8] = target: Adenosine receptors; A1 & A3 (Homo sapiens) (UniProt P30542+P0DMS8); assay: Ratio of Ki for human adenosine A1 receptor to Ki for human adenosine A3 receptor
[9] = target: T6, Adenosine receptor A1 (Homo sapiens) (UniProt P30542); assay: Displacement of [3H]DPCPX from human adenosine A1 receptor expressed in CHO cells at =<5000 nM after 120 mins by scintillation spectrometry; type: cell-based; procedure, shortened: as §1
T6 sequence (whole entry): T1 sequence (P30542 whole entry)

T5 sequence (P29274 whole entry): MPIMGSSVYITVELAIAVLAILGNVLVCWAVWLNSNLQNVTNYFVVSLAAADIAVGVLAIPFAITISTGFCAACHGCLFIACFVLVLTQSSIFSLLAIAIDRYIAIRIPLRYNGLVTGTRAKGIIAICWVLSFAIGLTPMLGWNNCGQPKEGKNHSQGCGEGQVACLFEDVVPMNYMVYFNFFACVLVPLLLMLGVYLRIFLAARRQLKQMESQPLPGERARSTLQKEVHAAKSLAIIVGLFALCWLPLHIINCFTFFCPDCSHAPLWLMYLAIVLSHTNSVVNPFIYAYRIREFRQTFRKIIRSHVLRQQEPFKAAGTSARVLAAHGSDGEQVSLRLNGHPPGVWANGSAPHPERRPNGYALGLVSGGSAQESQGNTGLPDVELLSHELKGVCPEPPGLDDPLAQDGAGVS

SMILES	Ki [1] [nM]	IC50 [2] [nM]	inhibition [3] [%]	IC50 [4] [nM]	Ki [5] [nM]	Ki [6] [nM]	inhibition [7] [%]	Ratio Ki [8]	inhibition [9] [%]
C=CCN1C(=O)N2C[C@@H](C)N=C2c2[nH]c(-c3cc(C)nn3C)nc21	2510	35.9	10	> 5000	> 5000	5.04	1		
C=CCN1C(=O)N2C[C@H](C)N=C2c2[nH]c(-c3cc(C)nn3C)nc21	1960	40.9	12	> 5000	> 5000	6.03	4		
CC[C@@H]1CN2C(=O)N(Cc3ccccc3)c3nc(-c4cc(C)nn4C)[nH]c3C2=N1	803		10	> 5000	> 5000	12.6	3		
CC[C@H]1CN2C(=O)N(Cc3ccccc3)c3nc(-c4cc(C)nn4C)[nH]c3C2=N1	545		13	> 5000	> 5000	13.2	4		
C=CCN1C(=O)N2C[C@@H](CC)N=C2c2[nH]c(-c3cc(OC)nn3C)nc21	2520	23.4	21	> 5000	> 5000	1.46	13		
C=CCN1C(=O)N2C[C@H](CC)N=C2c2[nH]c(-c3cc(OC)nn3C)nc21	1080	10.5	14	> 5000	> 5000	2.37	15		
COc1cc(-c2nc3c([nH]2)C2=NC(C)CN2C(=O)N3Cc2ccccc2)n(C)n1 (stereo not given)	1900	27.6	11	> 5000	> 5000	3.11	1	610	
COc1cc(-c2nc3c([nH]2)C2=N[C@H](C)CN2C(=O)N3Cc2ccccc2)n(C)n1	2550	15.9	19	> 5000	> 5000	2.38	11		
COc1cc(-c2nc3c([nH]2)C2=N[C@@H](C)CN2C(=O)N3Cc2ccccc2)n(C)n1	1730	17.5	22	> 5000	> 5000	2.52	1		
C=CCN1C(=O)N2CC(C)N=C2c2[nH]c(-c3cc(C)nn3C)nc21 (racemic)	2040	34.2	30	> 5000	> 5000	4.56	7	450	
C=CCN1C(=O)N2CC(CC)N=C2c2[nH]c(-c3cc(C)nn3C)nc21 (racemic)	515	30.3	20	> 5000	> 5000	3.01	8	170	
Cc1cc(-c2nc3c([nH]2)C2=NC(C)CN2C(=O)N3Cc2ccccc2)n(C)n1 (racemic)	> 5000		8	> 5000	> 5000	17.2	1	> 290	
CCC1CN2C(=O)N(Cc3ccccc3)c3nc(-c4cc(C)nn4C)[nH]c3C2=N1 (racemic)	615		20	> 5000	> 5000	10.3	5	60	
C=CCN1C(=O)N2CC(CC)N=C2c2[nH]c(-c3cc(OC)nn3C)nc21 (racemic)	1530	12.2	16	> 5000	> 5000	1.96	1	780	
CCC1CN2C(=O)N(Cc3ccccc3)c3nc(-c4cc(OC)nn4C)[nH]c3C2=N1 (racemic)	405	20.4	22	> 5000	> 5000	3.85	9	105	
C=CCN1C(=O)N2CC(C)N=C2c2[nH]c(-c3cc(OCc4ccccc4)nn3C)nc21 (racemic)	> 5000		17	> 5000	> 5000	24.7	25	202	47
C=CCN1C(=O)N2CC(CC)N=C2c2[nH]c(-c3cc(OCc4ccccc4)nn3C)nc21 (racemic)	1200		14	> 5000	> 5000	21.5	5	56	
CC1CN2C(=O)N(Cc3ccccc3)c3nc(-c4cc(OCc5ccccc5)nn4C)[nH]c3C2=N1 (racemic)	2560		13	> 5000	2010	44.8		57	
CCC1CN2C(=O)N(Cc3ccccc3)c3nc(-c4cc(OCc5ccccc5)nn4C)[nH]c3C2=N1 (racemic)	1680		12	> 5000	2130	39.8		42	
C=CCN1C(=O)N2CC(C)N=C2c2[nH]c(-c3cc(C)n(C)n3)nc21 (racemic)	> 5000		9	> 5000	> 5000	13.9	1	> 359	13
C=CCN1C(=O)N2CC(C)N=C2c2[nH]c(-c3cc(OC)no3)nc21 (racemic)	> 5000	24.2	13	> 5000	> 5000	3.58	11	> 1400	26
C=CCN1C(=O)N2CC(CC)N=C2c2[nH]c(-c3cc(OC)no3)nc21 (racemic)	3020	14.6	25	> 5000	1520	1.93			
CCC1CN2C(=O)N(Cc3ccccc3)c3nc(-c4cc(OC)no4)[nH]c3C2=N1 (racemic)	485	25.3	18	> 5000	> 5000	2.71	12		
